Sampled rows, rich in hits. Any-hit rate of the full collection: about 2.9%.
SENP8 block-1: SENP8 protease inhibitors, primary screen, biochemical, luminescence; Sentrin-specific protease 8 (Homo sapiens), Q96LD8; purified SENP8, Z-RLRGG-aminoluciferin cleavage; inhibition, % at 10 µM; actives 1.2% (n = 330,000); in the data active = inhibition above about 50%
Target sequence (Q96LD8 whole entry, looked up): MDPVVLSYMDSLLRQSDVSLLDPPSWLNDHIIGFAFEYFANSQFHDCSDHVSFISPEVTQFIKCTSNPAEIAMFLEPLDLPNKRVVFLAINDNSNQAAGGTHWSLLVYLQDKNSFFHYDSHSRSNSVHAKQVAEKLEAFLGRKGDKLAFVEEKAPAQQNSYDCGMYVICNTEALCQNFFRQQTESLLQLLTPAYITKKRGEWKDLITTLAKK
SENP7 block: SENP7 protease inhibitors, primary screen, biochemical, luminescence, uHTS. recombinant SENP7, Z-RLRGG-aminoluciferin luminescence, 40 min. inhibition, % at 5 µM. Sentrin-specific protease 7 (Homo sapiens), Q9BQF6. actives 1.5% (n = 330,000);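 active = inhibition above about 50% at the single test dose, limit read from the data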;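 also: plate controls were DMSO with enzyme for no effect and no enzyme buffer wells for full effect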
SENP6 block: SENP6 protease inhibitors, primary screen, biochemical, luminescence, uHTS; inhibition, % at 10 µM; actives 1.8% (n = 330,000); Sentrin-specific protease 6 (Homo sapiens), Q9GZR1; Recombinant SENP6 catalytic domain, aminoluciferin luminescence;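 active = inhibition above about 50% at the single tested dose, limit read from the data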;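 also: plate controls were DMSO wells with enzyme for no effect and DMSO wells lacking enzyme for full effect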
SENP8 block-2: human SENP8 protease inhibitors, primary screen, biochemical, fluorescence, Nedd8 protein substrate, uHTS | recombinant SENP8 | inhibition, % at 20 µM | actives 0.64% (n = 360,000) | AID 602440, 2012; in the data active = inhibition mostly above about 40%, no sharp cut-off; inactive = mostly below about 27%
HSP90 refold inh: HSP90 inhibitors, primary screen, cell lysate, luminescence; Heat shock protein HSP 90 (rabbit reticulocyte lysate; luciferase refolding); Rabbit reticulocyte lysate, luciferase refolding luminescence, 3 h; inhibition, % at 5.6 µM; actives 0.91% (n = 290,000); AID 1789, 2009;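 active = inhibition above the screen-wide mean plus 3 SD, computed separately per campaign, cut at about 16% in these data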;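 also: 0% = DMSO wells and 100% = 60 µM geldanamycin wells; inhibitors lower the luminescence because luciferase stays unfolded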
SENP1 inh: human SENP1 catalytic domain inhibitors, primary screen, biochemical, FRET, uHTS; recombinant SENP1 catalytic domain, CyPet-SUMO1-YPet FRET cleavage; inhibition, % at 10 µM; actives 0.21% (n = 360,000); AID 624204, 2012;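 active = inhibition at least 30% at 10 µM, raw YFP signal under a set limit, fluorescence ratio 0.5 to 1.5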;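 also: 0% = enzyme with DMSO and 100% = no enzyme wells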
Target sequence (Q9P0U3 419-644 limits assumed): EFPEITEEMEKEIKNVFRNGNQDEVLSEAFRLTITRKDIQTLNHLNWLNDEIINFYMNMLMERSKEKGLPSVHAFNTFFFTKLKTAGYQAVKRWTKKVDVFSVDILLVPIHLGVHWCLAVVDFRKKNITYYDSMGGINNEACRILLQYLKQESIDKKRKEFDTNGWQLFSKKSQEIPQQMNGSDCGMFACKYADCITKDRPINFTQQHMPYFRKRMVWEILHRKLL
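Test system: recombinant human SENP1 catalytic domain, His6-tagged / Medium: pH 8 Tris buffer with EDTA, NaCl, BME, BSA, NP40, catalase / Also added: SUMO1 FRET substrate flanked by Cypet and Ypet, 25 nM / Times: 50 min reaction at room temperature / Signal: FRET, CFP and YFP emission / Control set: no-enzyme low control and enzyme-plus-DMSO high control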
SENP8 conf: SENP8 protease inhibitors, retest, confirmation, biochemical, luminescence, single concentration; shares compounds with SENP7 block; Recombinant SENP8, Z-RLRGG-aminoluciferin luminescence, 60 min; inhibition, % at 12.5 µM; actives 40% (n = 6,200);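 active = mean inhibition across replicates above about 50%, limit read from the data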
SENP6 conf: SENP6 protease inhibitors, confirmation, biochemical, luminescence, single concentration; actives 58% (n = 6,200); recombinant SENP6, Z-RLRGG-aminoluciferin luminescence; AID 488915, 2010; inhibition, % at 12.5 µM; shares compounds with SENP7 block
SENP7 confirm: SENP7 protease inhibitors, retest, confirmation, biochemical, luminescence, single concentration | shares compounds with SENP7 block | recombinant SENP7, Z-RLRGG-aminoluciferin luminescence, 40 min | inhibition, % at 12.5 µM | actives 69% (n = 6,200)
Casp3 select: caspase-3 protease inhibitors, confirmation, selectivity assay for SENP inhibitor project, biochemical, single concentration; shares compounds with SENP7 block; purified caspase-3, Z-DEVD-aminoluciferin luminescence, 60 min; inhibition, % at 12.5 µM; actives 60% (n = 6,200); AID 488918, 2010;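 active = mean inhibition above about 50%, limit read from the data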;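 also: plate controls were enzyme with DMSO for no effect and wells without caspase-3 for full effect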
Target sequence (P42574 28-227 limits assumed): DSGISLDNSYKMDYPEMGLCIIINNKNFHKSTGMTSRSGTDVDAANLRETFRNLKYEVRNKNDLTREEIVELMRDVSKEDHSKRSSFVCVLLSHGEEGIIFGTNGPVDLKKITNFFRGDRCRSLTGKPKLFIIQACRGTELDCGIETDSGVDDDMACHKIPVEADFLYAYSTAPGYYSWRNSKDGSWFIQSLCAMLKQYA
SENP luc ctr: luminescence interference (SENP counter-screen); AID 488919; inhibition, % at 12.5 µM; Pre-incubated SENP8/Z-RLRGG-aminoluciferin, luciferase luminescence interference; actives 39% (n = 6,200); shares compounds with SENP7 block;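 active = mean inhibition above about 50% when retested at one dose, limit read from the data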;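 also: plate controls were DMSO wells with completed reaction for no effect and substrate without enzyme for full effect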
Starred values were filed as active, the others as inactive; i = inactive; · = not tested or not shown.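 The calls were made as follows, unless noted: active = mean inhibition above about 50% in the one-dose retest (limit read from the data); inactive = the rest.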

SMILES | SENP8 block-1 | SENP7 block | SENP6 block | SENP8 block-2 | HSP90 refold inh | SENP1 inh | SENP8 conf | SENP6 conf | SENP7 confirm | Casp3 select | SENP luc ctr
CC[C@]12c3[nH]c4cc(-c5ccco5)ccc4c3CCN1C(=O)[C@@H](CC(=O)NC(C)(C)C)C[C@@H]2C(=O)N1CCN(C(=O)C2CC2)CC1 | · | 3.2 | · | -365.8 | · | -23.5 | · | · | · | · | ·
Cc1ccc(C)c(Cn2nnc3c(=O)[nH]c(C4CCN(S(=O)(=O)c5ccc(S(=O)(=O)NC6CC6)cc5)CC4)nc32)c1 | -6.4 | -6.1 | -3.8 | 0.7 | 11.7 | 1.1 | · | · | · | · | ·
COc1ccccc1OCC(=O)Nc1cc(S(=O)(=O)N2CCOCC2)ccc1N1CCCCC1 | 1.1 | 10.5 | 7.7 | -17.5 | · | 0.5 | · | · | · | · | ·
Nc1nc2n(n1)C(c1cccc(Cl)c1)CC(c1ccc(F)cc1)N2 (stereo not given) | -7.4 | 64.8* | -8.5 | -42.1 | 0.0 | -116.7 | 8.4 | 5.5 | -9.9 | -4.1 | -0.8
CCOc1ccccc1NC(=O)C1CCN(S(=O)(=O)c2ccc(OC)c(OC)c2)CC1 | 2.2 | 71.3* | -9.0 | 14.7 | 0.4 | -0.5 | 1.7 | 5.9 | 7.2 | 3.9 | 2.6
O=c1c(Cl)c(NCc2ccccc2)cnn1C12CC3CC(CC(C3)C1)C2 | 3.5 | 7.6 | -1.0 | 20.4 | -2.2 | 1.4 | · | · | · | · | ·
Cc1ccc(NC(=S)Nc2cccc3cnccc23)cc1 | 86.8* | 70.1* | 92.0* | -110.1 | 4.9 | -5.3 | -3.1 | 24.6 | 4.1 | 7.0 | 8.9
Cc1ccc(C(=O)Nc2ccc3nc(C)sc3c2)s1 | 0.5 | -0.2 | -0.2 | 19.5 | -2.4 | 1.1 | · | · | · | · | ·
Cc1ccnc(NC(=O)c2sc3ccccc3c2Cl)c1 | 57.4* | 89.3* | 71.0* | -2.5 | -1.7 | 0.9 | 42.2 | 37.4 | 15.6 | 55.2* | 6.3
Clc1ccc(-c2nnc(-c3ccco3)o2)cc1 | 51.8* | 72.6* | 62.8* | -188.4 | 0.1 | 3.0 | 35.9 | 41.4 | 59.1* | 54.3* | 0.3
CC1=C(C(=O)N(C(C)C)C(C)C)CC(CC(=O)NCCc2ccccn2)C(=O)N1Cc1ccc(F)cc1 (stereo not given) | · | · | · | 5.9 | · | 0.0 | · | · | · | · | ·
O=C(Cc1ccccc1)Nc1ccc(N2CCN(Cc3ccccc3F)CC2)cc1 | 3.3 | 3.3 | 7.4 | 21.3 | 3.2 | 3.0 | · | · | · | · | ·
O=C1C(=O)N(Cc2ccccc2)C(=O)N1CCOc1ccccc1 | -16.1 | -9.3 | -10.8 | 5.7 | -2.5 | 1.9 | · | · | · | · | ·
O=C(Nc1ccc(Cl)cc1)C1CCCN(c2ncnc3c2nc2n3CCCCC2)C1 (stereo not given) | 3.2 | -2.4 | -4.4 | 12.9 | -4.9 | 2.6 | · | · | · | · | ·
O=C(Nc1ccc2c(c1)OCCO2)c1ccc(Br)s1 | · | · | · | 13.0 | 11.7 | -0.7 | · | · | · | · | ·
COc1cc(/C=N\NC(=O)OC(C)(C)C)ccc1OC(=O)c1ccco1 | 2.1 | -6.4 | 9.1 | 13.1 | 0.5 | 1.4 | · | · | · | · | ·
N/C(=N\OC(=O)/C=C/c1ccccc1Cl)c1cccnc1 | 27.0 | 51.7* | 48.6 | 23.9 | -4.7 | 5.6 | 8.8 | 5.4 | 20.4 | 9.7 | 36.2
O=C(COc1cc2oc(=O)c3c(c2cc1Cl)CCC3)Nc1cccnc1 | 1.4 | 66.5* | 22.7 | -70.7 | 2.0 | -3.7 | 12.9 | 7.8 | 16.1 | 15.0 | 2.8
COc1ccc(N=Cc2sc3ccccc3c2Cl)cc1 | 24.7 | 57.6* | 29.7 | 30.7 | 0.6 | 0.0 | 10.1 | 22.3 | 36.0 | 37.3 | 14.6
Cc1cccnc1Nc1nc(-c2ccc(O)cc2O)cs1 | 56.4* | 27.2 | 68.5* | 10.6 | 8.2 | -0.8 | 81.3* | 81.1* | 92.5* | 25.1 | 45.2
CN(c1ccc(Cl)cc1)S(=O)(=O)c1nnc(NC(=O)C(C)(C)C)s1 | -7.0 | 0.1 | -9.6 | 10.1 | -4.5 | 0.1 | · | · | · | · | ·
COc1cccc(C(=O)O)c1OS(=O)(=O)c1ccc(C)cc1 | · | · | · | 8.8 | · | 0.8 | · | · | · | · | ·
COCC(=O)N1CCC(Oc2ccc(C(=O)N3CCCCCC3)cc2)CC1 | -3.0 | -7.4 | 4.2 | -8.1 | -1.8 | 0.0 | · | · | · | · | ·
COC(=O)c1ccc(NC(=O)c2cccc(Cl)c2)o1 | 4.9 | 1.6 | 2.0 | 2.4 | 0.7 | 1.0 | · | · | · | · | ·
COC(=O)c1ccc(NC(=O)c2ccc(F)cc2)o1 | -9.5 | -7.4 | -18.7 | 11.9 | 0.6 | 0.5 | · | · | · | · | ·
SMILES | SENP8 block-1 | SENP7 block | SENP6 block | SENP8 block-2 | HSP90 refold inh | SENP1 inh | SENP8 conf | SENP6 conf | SENP7 confirm | Casp3 select | SENP luc ctr
O=C(O/N=C1/CCSc2ccccc21)c1ccccc1 | 79.1* | 73.9* | 89.2* | -18.5 | -3.7 | 1.5 | 90.3* | 89.4* | 98.0* | 79.0* | 74.8*
COc1ccccc1NS(=O)(=O)c1cccc(-n2c(O)c(C=Nc3ccccc3C(=O)O)c3ccccc3c2=O)c1 | 21.4 | 6.4 | 51.6* | 2.3 | 2.9 | -68.0 | 40.8 | 37.9 | 36.6 | 17.9 | 3.9
CCCN1C(=O)c2ccc(C(=O)Nc3cc(C)ccc3O)cc2C1=O | 51.0* | 97.2* | -24.7 | 11.8 | 12.6 | 2.6 | -21.9 | 20.4 | 51.6* | 50.1* | 0.8
COc1ccc(-c2cc3nc4n(c(=O)c3s2)CCCCC4)cc1 | 30.4 | 18.3 | 45.9 | -402.6 | -2.9 | 0.5 | · | · | · | · | ·
CCCCN1C(=O)C(=Nc2cccc3cnccc23)c2ccccc21 | 10.7 | 81.4* | 87.0* | -398.3 | 4.7 | -0.4 | -9.6 | -3.3 | -7.2 | -1.9 | -7.2
O=C(COC(=O)C1CC2CCCC(C1)C2=O)NNC(=O)c1ccccc1F (stereo not given) | -13.0 | 17.8 | -4.9 | 2.1 | · | 2.1 | · | · | · | · | ·
O=C(NNC(=O)c1cc2cc(Br)ccc2oc1=O)c1ccc(O)cc1 | -5.2 | 5.2 | -10.6 | 16.0 | -3.4 | 13.3 | · | · | · | · | ·
CCOc1ccccc1NC(=O)Nc1cccc(NC(C)=O)c1 | -3.6 | -3.5 | -11.7 | 25.3 | -1.6 | 1.1 | · | · | · | · | ·
CCOC(=O)CCCSc1nnc(CCCCCN2C(=O)c3cccc4cccc(c34)C2=O)o1 | -7.2 | -6.3 | -40.0 | -369.7 | 2.9 | 3.9 | · | · | · | · | ·
O=[N+]([O-])c1cccc(N/N=C/c2cc([N+](=O)[O-])ccc2O)c1 | 5.3 | 6.6 | 39.0 | 33.3 | 3.2 | 0.5 | · | · | · | · | ·
Cc1oc2c(c1C(=O)N1CCC(C)CC1)C(=O)c1ccccc1C2=O | 26.4 | 27.9 | 54.9* | · | 6.8 | · | 18.0 | 51.8* | 18.2 | 35.3 | -0.4

Screening data: PubChem BioAssay, several laboratories
